Measurements as given in ChEMBL document CHEMBL4184148 (Bioorg Med Chem Lett, 2017).

Columns and labels:
[1] = system: Tyrosine-protein kinase ABL1 (Homo sapiens), P00519 [H396P]; experiment: Binding affinity to human phosphorylated ABL1 H396P mutant (S229 to K512 residues) expressed in HEK293 cells at 1 uM by Kinomescan method relative to control; type: cell-based
[2] = molecular target: Activin receptor type-2A (Homo sapiens) (UniProt P27037); experiment: Binding affinity to wild-type human ACVR2A (V171 to T499 residues) expressed in Escherichia coli BL21 at 1 uM by Kinomescan method relative to control
Chain of Activin receptor type-2A (Homo sapiens) (P27037 whole entry, the tested form may be a part): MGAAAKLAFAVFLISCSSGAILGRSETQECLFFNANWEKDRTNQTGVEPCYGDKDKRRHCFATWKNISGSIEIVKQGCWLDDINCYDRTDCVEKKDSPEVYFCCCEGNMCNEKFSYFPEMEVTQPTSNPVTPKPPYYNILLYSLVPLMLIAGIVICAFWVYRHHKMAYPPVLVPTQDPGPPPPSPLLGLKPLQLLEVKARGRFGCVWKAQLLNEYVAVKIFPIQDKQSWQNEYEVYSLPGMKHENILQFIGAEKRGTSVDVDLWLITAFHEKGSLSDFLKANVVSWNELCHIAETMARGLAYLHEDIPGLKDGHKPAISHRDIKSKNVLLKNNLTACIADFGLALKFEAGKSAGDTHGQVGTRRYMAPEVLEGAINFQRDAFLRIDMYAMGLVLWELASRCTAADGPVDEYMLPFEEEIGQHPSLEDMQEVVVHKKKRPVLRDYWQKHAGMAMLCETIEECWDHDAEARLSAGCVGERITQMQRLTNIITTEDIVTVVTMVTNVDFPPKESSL

[3] = molecular target: Ankyrin repeat and protein kinase domain-containing protein 1 (Homo sapiens) (UniProt Q8NFD2); experiment: Binding affinity to wild-type human partial length ANKK1 (M1 to A305 residues) expressed in HEK293 cells at 1 uM by Kinomescan method relative to control; type: cell-based
Procedure, shortened: (§1)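 Kinome-wide competition binding panel run by an outside provider, with each compound tested at a single concentration. Activity is read against the kinase panel.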

[4] = molecular target: Aurora kinase A (Homo sapiens) (UniProt O14965); experiment: Binding affinity to wild-type human partial length AURKA (E122 to K401 residues) expressed in HEK293 cells at 1 uM by Kinomescan method relative to control; type: cell-based; procedure, shortened: as §1
[5] = molecular target: Calcium/calmodulin-dependent protein kinase type 1 (Homo sapiens) (UniProt Q14012); experiment: Binding affinity to wild-type human full length CAMK1 (M1 to L370 residues) expressed in Escherichia coli BL21 at 1 uM by Kinomescan method relative to control
Chain of Calcium/calmodulin-dependent protein kinase type 1 (Homo sapiens) (Q14012 whole entry, looked up, the tested form may be a part): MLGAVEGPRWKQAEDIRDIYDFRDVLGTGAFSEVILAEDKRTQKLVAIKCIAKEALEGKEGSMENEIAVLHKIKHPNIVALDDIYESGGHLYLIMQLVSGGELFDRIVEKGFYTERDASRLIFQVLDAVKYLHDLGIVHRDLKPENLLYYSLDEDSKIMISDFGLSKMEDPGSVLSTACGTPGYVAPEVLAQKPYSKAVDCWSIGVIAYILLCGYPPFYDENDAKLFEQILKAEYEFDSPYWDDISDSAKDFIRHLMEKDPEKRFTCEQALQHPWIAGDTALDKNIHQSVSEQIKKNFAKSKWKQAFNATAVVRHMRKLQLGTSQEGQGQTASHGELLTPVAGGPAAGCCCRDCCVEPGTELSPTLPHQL

[6] = molecular target: Dual specificity protein kinase CLK2 (Homo sapiens) (UniProt P49760); experiment: Binding affinity to wild-type human partial length CLK2 (D144 to R498 residues) expressed in Escherichia coli BL21 at 1 uM by Kinomescan method relative to control
[7] = molecular target: Macrophage colony-stimulating factor 1 receptor (Homo sapiens) (UniProt P07333); experiment: Binding affinity to wild-type human partial length CSF1R (I564 to S939 residues) expressed in Escherichia coli BL21 at 1 uM by Kinomescan method relative to control
[8] = molecular target: Casein kinase II subunit alpha (Homo sapiens) (UniProt P68400); experiment: Binding affinity to wild-type human full length CSNK2A1 (M1 to Q391 residues) expressed in HEK293 cells at 1 uM by Kinomescan method relative to control; type: cell-based
Chain of Casein kinase II subunit alpha (Homo sapiens) (P68400 whole entry, looked up, the tested form may be a part): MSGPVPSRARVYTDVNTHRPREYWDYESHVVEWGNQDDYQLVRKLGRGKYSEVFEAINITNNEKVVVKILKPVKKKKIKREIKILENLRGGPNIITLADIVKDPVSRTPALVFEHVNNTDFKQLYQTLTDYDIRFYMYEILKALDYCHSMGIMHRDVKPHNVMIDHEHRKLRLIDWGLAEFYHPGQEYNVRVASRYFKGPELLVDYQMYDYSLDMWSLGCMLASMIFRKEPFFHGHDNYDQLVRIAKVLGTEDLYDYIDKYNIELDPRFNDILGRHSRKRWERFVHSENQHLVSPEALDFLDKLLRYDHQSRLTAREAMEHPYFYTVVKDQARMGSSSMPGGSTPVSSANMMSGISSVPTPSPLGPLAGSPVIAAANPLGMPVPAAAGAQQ
Procedure, shortened: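 Run as one kinome-wide competition binding panel with each compound at a single fixed concentration. Results were plotted as a kinome-wide selectivity map.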

[9] = molecular target: Receptor tyrosine-protein kinase erbB-2 (Homo sapiens) (UniProt P04626); experiment: Binding affinity to wild-type human partial length ERBB2 (K646 to V1225 residues) expressed in HEK293 cells at 1 uM by Kinomescan method relative to control; type: cell-based
[10] = system: Receptor-type tyrosine-protein kinase FLT3 (Homo sapiens), P36888 [UNDEFINED MUTATION]; experiment: Binding affinity to human partial length FLT3 ITD/D835V double mutant expressed in Escherichia coli BL21 at 1 uM by Kinomescan method relative to control
Chain of Receptor-type tyrosine-protein kinase FLT3 (Homo sapiens), P36888 [UNDEFINED MUTATION] (P36888 whole entry, looked up, stated change not applied, the tested form may be a part): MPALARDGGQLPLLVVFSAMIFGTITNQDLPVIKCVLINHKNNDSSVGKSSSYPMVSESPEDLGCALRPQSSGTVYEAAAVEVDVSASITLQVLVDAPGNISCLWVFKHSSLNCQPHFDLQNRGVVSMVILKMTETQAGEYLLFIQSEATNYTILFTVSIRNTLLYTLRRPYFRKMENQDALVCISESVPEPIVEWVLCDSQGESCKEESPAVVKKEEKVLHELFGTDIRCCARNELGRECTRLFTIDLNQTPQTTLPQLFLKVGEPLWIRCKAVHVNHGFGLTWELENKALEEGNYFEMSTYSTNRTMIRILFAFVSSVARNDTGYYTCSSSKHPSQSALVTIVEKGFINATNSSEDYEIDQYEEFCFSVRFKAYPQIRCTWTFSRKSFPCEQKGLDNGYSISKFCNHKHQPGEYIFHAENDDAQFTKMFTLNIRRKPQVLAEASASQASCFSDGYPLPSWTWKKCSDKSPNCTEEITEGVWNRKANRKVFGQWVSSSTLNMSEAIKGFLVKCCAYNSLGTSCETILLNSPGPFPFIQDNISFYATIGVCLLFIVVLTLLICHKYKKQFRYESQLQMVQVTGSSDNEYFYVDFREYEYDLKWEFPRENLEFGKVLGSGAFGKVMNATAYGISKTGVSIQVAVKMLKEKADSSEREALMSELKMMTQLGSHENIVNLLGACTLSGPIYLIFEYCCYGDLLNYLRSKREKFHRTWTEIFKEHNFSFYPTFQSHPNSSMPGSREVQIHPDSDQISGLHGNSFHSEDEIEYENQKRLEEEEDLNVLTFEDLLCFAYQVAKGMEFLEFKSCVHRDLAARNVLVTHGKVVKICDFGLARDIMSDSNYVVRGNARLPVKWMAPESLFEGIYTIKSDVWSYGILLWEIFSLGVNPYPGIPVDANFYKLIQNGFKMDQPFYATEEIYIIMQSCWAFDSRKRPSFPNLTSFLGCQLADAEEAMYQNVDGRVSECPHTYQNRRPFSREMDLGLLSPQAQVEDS

[11] = system: Receptor-type tyrosine-protein kinase FLT3 (Homo sapiens), P36888 [UNDEFINED MUTATION]; experiment: Binding affinity to human partial length FLT3 ITD mutant expressed in Escherichia coli BL21 at 1 uM by Kinomescan method relative to control
[12] = molecular target: Serine/threonine-protein kinase MAK (Homo sapiens) (UniProt P20794); experiment: Binding affinity to wild-type human partial length MAK (M1 to P314 residues) expressed in Escherichia coli BL21 at 1 uM by Kinomescan method relative to control
[13] = molecular target: Mitogen-activated protein kinase kinase kinase 4 (Homo sapiens) (UniProt Q9Y6R4); experiment: Binding affinity to wild-type human partial length MAP3K4 (G1319 to E1608 residues) expressed in Escherichia coli BL21 at 1 uM by Kinomescan method relative to control
Chain of Mitogen-activated protein kinase kinase kinase 4 (Homo sapiens) (Q9Y6R4 whole entry, the tested form may be a part): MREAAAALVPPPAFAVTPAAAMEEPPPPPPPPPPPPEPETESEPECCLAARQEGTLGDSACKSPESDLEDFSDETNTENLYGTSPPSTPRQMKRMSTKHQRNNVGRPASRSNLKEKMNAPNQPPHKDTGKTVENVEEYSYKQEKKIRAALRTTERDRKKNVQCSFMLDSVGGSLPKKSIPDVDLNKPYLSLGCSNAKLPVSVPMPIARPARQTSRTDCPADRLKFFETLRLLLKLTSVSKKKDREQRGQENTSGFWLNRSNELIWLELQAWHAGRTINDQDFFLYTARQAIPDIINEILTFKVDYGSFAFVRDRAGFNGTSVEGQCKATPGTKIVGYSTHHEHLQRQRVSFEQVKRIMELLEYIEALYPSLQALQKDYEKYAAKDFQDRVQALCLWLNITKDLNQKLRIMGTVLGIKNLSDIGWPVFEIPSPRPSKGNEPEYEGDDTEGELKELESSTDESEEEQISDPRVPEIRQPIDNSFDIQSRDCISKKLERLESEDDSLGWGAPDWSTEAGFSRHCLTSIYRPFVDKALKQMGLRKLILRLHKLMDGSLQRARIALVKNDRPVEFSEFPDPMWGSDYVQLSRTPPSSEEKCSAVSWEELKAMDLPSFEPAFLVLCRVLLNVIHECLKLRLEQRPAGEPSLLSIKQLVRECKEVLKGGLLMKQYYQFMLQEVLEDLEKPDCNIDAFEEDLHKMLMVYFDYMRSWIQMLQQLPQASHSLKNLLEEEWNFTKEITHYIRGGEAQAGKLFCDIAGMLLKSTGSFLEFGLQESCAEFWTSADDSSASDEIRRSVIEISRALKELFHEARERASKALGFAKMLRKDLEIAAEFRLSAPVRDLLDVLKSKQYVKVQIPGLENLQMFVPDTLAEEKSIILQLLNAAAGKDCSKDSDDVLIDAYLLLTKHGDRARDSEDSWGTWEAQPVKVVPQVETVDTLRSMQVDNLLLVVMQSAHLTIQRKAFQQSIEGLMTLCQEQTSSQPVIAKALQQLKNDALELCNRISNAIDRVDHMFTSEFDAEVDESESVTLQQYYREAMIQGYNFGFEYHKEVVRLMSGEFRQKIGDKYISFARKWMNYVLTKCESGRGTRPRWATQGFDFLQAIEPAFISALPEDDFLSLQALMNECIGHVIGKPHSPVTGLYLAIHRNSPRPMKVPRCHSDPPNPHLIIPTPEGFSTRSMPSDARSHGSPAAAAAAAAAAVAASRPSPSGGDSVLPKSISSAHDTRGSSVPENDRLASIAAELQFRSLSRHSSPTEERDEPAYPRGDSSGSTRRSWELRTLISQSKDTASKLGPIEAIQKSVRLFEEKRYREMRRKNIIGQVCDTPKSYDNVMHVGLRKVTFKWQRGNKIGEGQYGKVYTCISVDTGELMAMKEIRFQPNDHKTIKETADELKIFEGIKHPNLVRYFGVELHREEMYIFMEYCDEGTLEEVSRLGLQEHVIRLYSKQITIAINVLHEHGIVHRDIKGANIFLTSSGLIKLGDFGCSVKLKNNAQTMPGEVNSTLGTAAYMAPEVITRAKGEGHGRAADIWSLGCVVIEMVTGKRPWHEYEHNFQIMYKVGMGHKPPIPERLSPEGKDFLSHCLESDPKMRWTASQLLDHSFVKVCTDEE

[14] = molecular target: Serine/threonine-protein kinase Nek9 (Homo sapiens) (UniProt Q8TD19); experiment: Binding affinity to wild-type human partial length NEK9 (P32 to R328 residues) expressed in Escherichia coli BL21 at 1 uM by Kinomescan method relative to control
[15] = molecular target: Mitogen-activated protein kinase 13 (Homo sapiens) (UniProt O15264); experiment: Binding affinity to wild-type human full length p38-delta (M1 to L365 residues) expressed in Escherichia coli BL21 at 1 uM by Kinomescan method relative to control; procedure, shortened: as §1
Chain of Mitogen-activated protein kinase 13 (Homo sapiens) (O15264 whole entry, the tested form may be a part): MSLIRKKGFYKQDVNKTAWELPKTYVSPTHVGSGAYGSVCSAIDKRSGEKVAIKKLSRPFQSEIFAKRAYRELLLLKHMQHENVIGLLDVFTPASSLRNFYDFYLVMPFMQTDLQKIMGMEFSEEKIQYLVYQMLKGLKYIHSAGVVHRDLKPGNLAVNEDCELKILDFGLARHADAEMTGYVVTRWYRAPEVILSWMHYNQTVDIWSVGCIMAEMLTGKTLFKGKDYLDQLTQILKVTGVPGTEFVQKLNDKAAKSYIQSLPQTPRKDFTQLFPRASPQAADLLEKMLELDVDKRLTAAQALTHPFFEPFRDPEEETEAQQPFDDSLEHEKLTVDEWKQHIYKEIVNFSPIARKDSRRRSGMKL

[16] = molecular target: Cyclin-dependent kinase 16 (Homo sapiens) (UniProt Q00536); experiment: Binding affinity to wild-type human partial length PCTK1 (G160 to A474 residues) expressed in HEK293 cells at 1 uM by Kinomescan method relative to control; type: cell-based
[17] = molecular target: 3-phosphoinositide-dependent protein kinase 1 (Homo sapiens) (UniProt O15530); experiment: Binding affinity to wild-type human full length PDPK1 (M1 to Q556 residues) expressed in Escherichia coli BL21 at 1 uM by Kinomescan method relative to control; procedure, shortened: as §1
[18] = molecular target: Phosphatidylinositol 4,5-bisphosphate 3-kinase catalytic subunit beta isoform (Homo sapiens) (UniProt P42338); experiment: Binding affinity to wild-type human partial length PIK3CB (P118 to S1070 residues) expressed in HEK293 cells at 1 uM by Kinomescan method relative to control; type: cell-based
[19] = molecular target: Phosphatidylinositol 4-phosphate 5-kinase type-1 alpha (Homo sapiens) (UniProt Q99755); experiment: Binding affinity to wild-type human full length PIP5K1A (M1 to H562 residues) expressed in Escherichia coli BL21 at 1 uM by Kinomescan method relative to control; procedure, shortened: as §1
[20] = molecular target: Serine/threonine-protein kinase Sgk2 (Homo sapiens) (UniProt Q9HBY8); experiment: Binding affinity to wild-type human partial length SGK2 (L54 to C427 residues) expressed in HEK293 cells at 1 uM by Kinomescan method relative to control; type: cell-based
[21] = molecular target: STE20/SPS1-related proline-alanine-rich protein kinase (Homo sapiens) (UniProt Q9UEW8); experiment: Binding affinity to wild-type human partial length STK39 (P43 to I357 residues) expressed in HEK293 cells at 1 uM by Kinomescan method relative to control; type: cell-based
[22] = molecular target: Tyrosine-protein kinase SYK (Homo sapiens) (UniProt P43405); experiment: Binding affinity to wild-type human partial length SYK (D354 to N635 residues) expressed in Escherichia coli BL21 at 1 uM by Kinomescan method relative to control
[23] = molecular target: TGF-beta receptor type-2 (Homo sapiens) (UniProt P37173); experiment: Binding affinity to wild-type human partial length TGFBR2 (I218 to K567 residues) expressed in Escherichia coli BL21 at 1 uM by Kinomescan method relative to control
[24] = molecular target: Non-receptor tyrosine-protein kinase TNK1 (Homo sapiens) (UniProt Q13470); experiment: Binding affinity to wild-type human full length TNK1 (M1 to P661 residues) expressed in Escherichia coli BL21 at 1 uM by Kinomescan method relative to control; procedure, shortened: as §1
[25] = molecular target: Tyrosine-protein kinase TXK (Homo sapiens) (UniProt P42681); experiment: Binding affinity to wild-type human partial length TXK (L238 to W527 residues) expressed in Escherichia coli BL21 at 1 uM by Kinomescan method relative to control
Chain of Tyrosine-protein kinase TXK (Homo sapiens) (P42681 whole entry, the tested form may be a part): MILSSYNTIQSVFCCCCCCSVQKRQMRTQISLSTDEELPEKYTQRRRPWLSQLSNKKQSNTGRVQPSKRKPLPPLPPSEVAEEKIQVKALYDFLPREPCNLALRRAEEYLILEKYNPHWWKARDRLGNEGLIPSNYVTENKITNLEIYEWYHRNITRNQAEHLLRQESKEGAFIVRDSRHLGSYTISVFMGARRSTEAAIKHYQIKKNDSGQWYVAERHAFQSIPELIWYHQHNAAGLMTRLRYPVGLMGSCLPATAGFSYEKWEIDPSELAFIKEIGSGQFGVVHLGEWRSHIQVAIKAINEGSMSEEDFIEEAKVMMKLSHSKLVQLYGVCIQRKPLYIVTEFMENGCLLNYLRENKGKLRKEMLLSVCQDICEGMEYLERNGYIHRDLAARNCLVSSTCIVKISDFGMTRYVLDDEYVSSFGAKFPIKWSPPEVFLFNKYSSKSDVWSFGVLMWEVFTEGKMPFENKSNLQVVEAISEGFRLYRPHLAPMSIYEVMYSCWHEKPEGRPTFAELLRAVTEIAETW

| Compound | Activity [1] [%] | Activity [2] [%] | Activity [3] [%] | Activity [4] [%] | Activity [5] [%] | Activity [6] [%] | Activity [7] [%] | Activity [8] [%] | Activity [9] [%] | Activity [10] [%] | Activity [11] [%] | Activity [12] [%] | Activity [13] [%] | Activity [14] [%] | Activity [15] [%] | Activity [16] [%] | Activity [17] [%] | Activity [18] [%] | Activity [19] [%] | Activity [20] [%] | further results |
| --- | --- | --- | --- | --- | --- | --- | --- | --- | --- | --- | --- | --- | --- | --- | --- | --- | --- | --- | --- | --- | --- |
| C=CC(=O)Nc1ccc(C(=O)Nc2ccc(Nc3ncc4c(n3)N(C)c3ccc(C)cc3C(=O)N4C)cc2)cc1 | 91 | 100 | 92 | 0 | 88 | 99 | 100 | 95 | 93 | 94 | 83 | 78 | 100 | 97 | 84 | 100 | 100 | 100 | 100 | 100 | Activity [21]: 88%; Activity [22]: 74%; Activity [23]: 96%; Activity [24]: 89%; Activity [25]: 100% |
| CCC(=O)Nc1ccc(C(=O)Nc2ccc(Nc3ncc4c(n3)N(C)c3ccc(C)cc3C(=O)N4C)cc2)cc1 | 64 | 100 | 60 | 0.45 | 90 | 88 | 87 | 47 | 100 | 100 | 94 | 100 | 100 | 100 | 97 | 74 | 96 | 50 | 100 | 70 | Activity [21]: 73%; Activity [22]: 87%; Activity [23]: 100%; Activity [24]: 71%; Activity [25]: 93% |
